Published values gathered from unrelated publications.
Target: Testis-specific serine/threonine-protein kinase 2 (TSSK2, Homo sapiens, UniProt Q96PF2)
One construct used (Q96PF2 1-358): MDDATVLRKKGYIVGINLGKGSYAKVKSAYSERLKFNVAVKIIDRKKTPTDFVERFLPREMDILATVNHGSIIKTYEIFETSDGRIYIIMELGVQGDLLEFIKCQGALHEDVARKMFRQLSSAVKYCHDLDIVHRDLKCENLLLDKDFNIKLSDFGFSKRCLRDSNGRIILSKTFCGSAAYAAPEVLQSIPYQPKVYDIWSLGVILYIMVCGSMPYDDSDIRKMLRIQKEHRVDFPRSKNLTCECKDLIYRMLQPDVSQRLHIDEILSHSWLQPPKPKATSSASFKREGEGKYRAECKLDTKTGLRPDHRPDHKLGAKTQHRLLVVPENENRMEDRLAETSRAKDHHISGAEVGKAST

CCN(CC)CCNC(=O)c1c(C)[nH]c(/C=C2\C(=O)Nc3ccc(F)cc32)c1C
inhibition (enzyme activity; inhibitor; 10 µM): 54%

O=C1NC(=O)c2cc(Nc3ccc(F)cc3)c(Nc3ccc(F)cc3)cc21
remaining signal (cell-free assay; 0.5 µM): 97.2%

CNC(=O)c1cc(Oc2ccc(NC(=O)Nc3ccc(Cl)c(C(F)(F)F)c3)cc2)ccn1
inhibition (enzyme activity; inhibitor; 0.3 µM): -4%

CC(C)(C)c1nc(-c2cccc(NS(=O)(=O)c3c(F)cccc3F)c2F)c(-c2ccnc(N)n2)s1
remaining activity (enzyme activity; inhibitor; radiometric; 1 µM): 86%

O=C(Nc1cnn(-c2csc(C(=O)NC3COC3)c2)c1)Nc1ccccc1Cl
remaining activity (enzyme activity; inhibitor; 5 µM): 91.5%

CNc1cccc2cc(C(=O)Nc3ccc(C(=O)O)cc3)c(=O)[nH]c12
inhibition (enzyme activity; inhibitor; 10 µM): 3.4%

Cc1ccc(NC(=O)c2ccc(C)c(C(F)(F)F)c2)cc1C#Cc1nn(C2CCC(O)CC2)c2ncnc(N)c12 (centres unmarked)
remaining signal (cell-free assay; 10 µM): 96%

Cc1ccc(Nc2nccc(N(C)c3ccc4c(C)n(C)nc4c3)n2)cc1S(N)(=O)=O
inhibition (enzyme activity; inhibitor; 10 µM): 5%

Cc1cnc(NC2CCOCC2)nc1-n1cnc(C(=O)NC(CN)c2cc(F)cc(Cl)c2)c1 (centres unmarked)
remaining activity (enzyme activity; inhibitor; radiometric; 1 µM): 108%

CCCOc1ccc(OC)c(F)c1C(=O)c1ccc(C(=O)N[C@@H]2CNC[C@H]2NC(=O)c2ccc3[nH]ncc3c2)cc1
remaining activity (enzyme activity; inhibitor; 10 µM): 87%

Cc1sc(C(=O)NC2COC2)cc1-n1cc(NC(=O)Nc2c(F)cccc2Cl)cn1
remaining activity (enzyme activity; inhibitor; 10 µM): 84.7%

N#CCCc1ccc2c(c1)-c1[nH]c3ccc([N+](=O)[O-])cc3c1CC(=O)N2
remaining signal (cell-free assay; 0.5 µM): 78.7%

COc1cc(Cl)c(C(=O)N[C@@H](CN[C@H]2CC[C@@H](N)CC2)Cc2ccc(C#N)cc2)cc1-c1ccc(CN[C@H](C)c2ccc(C)cc2)o1
remaining activity (enzyme activity; inhibitor; 1 µM): 101%

COc1cc2ncnc(Nc3ccc(Oc4ccccc4)cc3C)c2cc1OC
inhibition (enzyme activity; inhibitor; 1 µM): -1%
